As usually defined, the IC50 is the concentration needed to halve the response being measured. A word on the inhibition: it is the drop in the measured response relative to a control, in per cent.

IC50 and inhibition data for 25 molecules are collected here from ChEMBL document CHEMBL4610036, “Discovery of small molecule antagonists of chemokine receptor CXCR6 that arrest tumor growth in SK-HEP-1 mouse xenografts as a model of hepatocellular carcinoma” (Bioorg Med Chem Lett, 2020).

Assay [1] has as its target T1, C-X-C chemokine receptor type 6 (Homo sapiens, UniProt O00574). As to the kind of experiment: Antagonist activity at Prolink-tagged human CXCR6 receptor assessed as inhibition of forskolin-induced cAMP accumulation by DiscoveRx cell based assay. It counts as functional. In outline: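 Lance Ultra TR-FRET cAMP assay in CXCR6 β-arrestin cells, 500 cells/well in OptiMEM/2% FBS, grown overnight. Compound added, then forskolin (2.5 mM stock) in HBSS/HEPES/BSA/RO-20-1724 with or without 20 nM CXCL16, 30 min at room temperature. Eu-cAMP tracer and ULight anti-cAMP antibody added, read after 30 min. Curve fit with Hill slope 1; ≥2 independent runs.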
On the technique in general: cAMP levels reflect the balance of adenylyl cyclase and phosphodiesterase activity.
Target sequence in this assay (O00574 whole entry): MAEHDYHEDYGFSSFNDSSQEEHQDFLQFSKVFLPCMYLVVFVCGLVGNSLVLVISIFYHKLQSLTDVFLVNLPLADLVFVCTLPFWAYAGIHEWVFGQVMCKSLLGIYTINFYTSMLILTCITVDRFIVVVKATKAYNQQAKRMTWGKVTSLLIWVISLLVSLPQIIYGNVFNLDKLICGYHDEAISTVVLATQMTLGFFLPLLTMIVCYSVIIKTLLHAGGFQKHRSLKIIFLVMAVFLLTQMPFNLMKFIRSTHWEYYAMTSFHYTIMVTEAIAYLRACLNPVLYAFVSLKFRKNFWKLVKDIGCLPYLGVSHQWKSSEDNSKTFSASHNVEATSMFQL

Assay [2] addresses T1, C-X-C chemokine receptor type 6. The assay can be described thus: Antagonist activity at Prolink-tagged human CXCR6 receptor assessed as inhibition of CXCL16-induced beta-arrestin recruitment by DiscoveRx cell based assay relative to control. Set-up: concentration or dose not given beside the values. A digest of the protocol:
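CXCR6 β-arrestin cells in assay media without G418/hygromycin, 800 cells/well, grown overnight at 37 °C; compounds added acoustically (DMSO ≤0.3%), then 20 nM CXCL16 (final) for 90 min at 37 °C. PathHunter luminescence read. Normalized between CXCL16-alone and no-ligand wells; four-parameter fit with Hill slope fixed at 1; at least two runs on different days, averaged pIC50 ± SD.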
Target sequence in this assay (O00574 whole entry, looked up): as the sequence (O00574 whole entry) above

For assay [3] the target is unchanged. As to the kind of experiment: Antagonist activity at Prolink-tagged human CXCR6 receptor assessed as inhibition of CXCL16-induced beta-arrestin recruitment by DiscoveRx cell based assay. On the technique in general: Arrestin recruitment assays detect the binding of arrestin to an activated receptor.
Target sequence in this assay (O00574 whole entry): as above
Assay [4] has the same target. As to the kind of experiment: Antagonist activity at Prolink-tagged human CXCR6 receptor assessed as inhibition of forskolin-induced cAMP accumulation by DiscoveRx cell based assay relative to control. Set-up: concentration or dose not given beside the values. It counts as functional. In outline: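 CXCR6 β-arrestin cells in OptiMEM with 2% FBS, 500 cells/well, grown overnight; compounds added, then forskolin with 20 nM CXCL16 (stock concentrations) in HBSS/HEPES/BSA with RO-20-1724, 30 min at room temperature. cAMP read by LANCE Ultra TR-FRET after a further 30 min. Hill slope fixed at 1; at least two runs on different days, averaged pIC50 ± SD.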
Target sequence in this assay (O00574 whole entry, looked up): as the sequence (O00574 whole entry) above

The source made the active and inactive calls. The rule behind the calls is not given here.

`COc1cc(C(=O)N[C@H]2C[C@H]3CCC[C@@H](C2)N3CC(=O)Nc2ccccc2)cc(OC)c1OC`: the IC50 is 40.9 µM in assay [1] and above 40 µM in assay [3]. Besides, the inhibition result in assay [2] is “inactive”. For the same molecule, in assay [4] (concentration not given here), the inhibition stood at 70%.
As for `COc1cc(C(=O)N[C@@H]2C[C@H]3CCC[C@@H](C2)N3CC(=O)Nc2cc(Cl)cc(Cl)c2)cc(OC)c1OC`, the IC50 in assay [1] was 1.3 µM; in assay [3] it was 0.31 µM. For the same molecule, the inhibition worked out at 104% in assay [2] (concentration not given here) and 96% in assay [4] (concentration not given here).
In the case of `COc1cc(C(=O)N[C@@H]2C[C@H]3CCC[C@@H](C2)N3Cc2ccc3ccccc3n2)cc(OC)c1OC`, the IC50 was 40.3 µM in assay [1] and 6.7 µM in assay [3]. The inhibition in assay [2] (concentration not given here) and in assay [4] (concentration not given here) was 88% in each case.
For the molecule `COc1ccc(C(=O)N[C@@H]2C[C@H]3CCC[C@@H](C2)N3CC(=O)Nc2ccc(Cl)cc2)cc1OC`, the IC50 in assay [1] and in assay [3] was above 40 µM each time. Further, the inhibition result in assay [2] and in assay [4] was “inactive” throughout.
Take `COc1cc(C(=O)N[C@@H]2C[C@H]3CCC[C@@H](C2)N3Cc2nc3ccc(Cl)cc3s2)cc(OC)c1OC`: the IC50 is 14 µM in assay [1] and 0.27 µM in assay [3]. Also, the figures for the inhibition in assay [2] (concentration not given here) and in assay [4] (concentration not given here) were 103% and 83%, respectively.
Consider `COc1cc(C(=O)N[C@@H]2C[C@H]3CCC[C@@H](C2)N3Cc2nc3ccccc3s2)cc(OC)c1OC`, for which the values for the IC50 in assay [1] and in assay [3] were 7.9 µM and 0.3 µM, respectively. Also, the inhibition came to 101% in assay [2] (concentration not given here) and 85% in assay [4] (concentration not given here).
Take `COc1cc(C(=O)N[C@@H]2C[C@H]3CCC[C@@H](C2)N3CC(=O)Nc2cccc(F)c2)cc(OC)c1OC`: the IC50 in assay [1] stood at 8.5 µM; in assay [3], 0.84 µM. Further, the inhibition in assay [2] (concentration not given here) is 104%; in assay [4] (concentration not given here), 103%.
Turning to `COc1cc(C(=O)N[C@@H]2C[C@H]3CCC[C@@H](C2)N3Cc2cc3ccccc3[nH]2)cc(OC)c1OC`, the IC50 in assay [1] is above 50 µM; in assay [3], 23.7 µM. Moreover, the inhibition in assay [2] (concentration not given here) stood at 64%. In assay [4], the inhibition entry is “inactive”.
Turning to `COc1cc(C(=O)N[C@@H]2C[C@H]3CCC[C@@H](C2)N3CC(=O)Nc2ccc(F)cc2)cc(OC)c1OC`, the IC50 in assay [1] stood at 30.7 µM; in assay [3] it was 5.8 µM. Also, the results for the inhibition in assay [2] (concentration not given here) and in assay [4] (concentration not given here) were 100% and 90%, respectively.
The corresponding values for `COc1cc(C(=O)N[C@@H]2C[C@H]3CCC[C@@H](C2)N3CC(=O)Nc2ccccc2C)cc(OC)c1OC` are 9.3 µM, 0.79 µM, 104% and 101%.
In the case of `COc1cccc(NC(=O)CN2[C@@H]3CCC[C@H]2C[C@H](NC(=O)c2cc(OC)c(OC)c(OC)c2)C3)c1`, the IC50 in assay [1] is 51 µM; in assay [3], 5.8 µM. Besides, the inhibition stood at 96% in assay [2] (concentration not given here) and 93% in assay [4] (concentration not given here).
The corresponding values for `COc1cc(C(=O)N[C@@H]2C[C@H]3CCC[C@@H](C2)N3CC(=O)Nc2ccccc2Br)cc(OC)c1OC` are 0.9 µM, 0.16 µM, 105% and 104%.
On the same counts, the results for `COc1ccccc1NC(=O)CN1[C@@H]2CCC[C@H]1C[C@H](NC(=O)c1cc(OC)c(OC)c(OC)c1)C2` are 14.7 µM, 2.1 µM, 102% and 100%.
Turning to `COc1cc(C(=O)NC2CCN(CC(=O)Nc3ccccc3)CC2)cc(OC)c1OC`, the IC50 in assay [1] and in assay [3] was above 40 µM in each case. The inhibition entry in assay [2] and in assay [4] was “inactive” throughout.
Regarding `COc1cc(C(=O)N[C@@H]2C[C@H]3CCC[C@@H](C2)N3Cc2nc3c(OC)cccc3s2)cc(OC)c1OC`, the IC50 in assay [1] is above 50 µM; in assay [3] it was 3.1 µM. In addition, the inhibition in assay [2] (concentration not given here) came out at 86%. For the same molecule, the inhibition result in assay [4] is “inactive”.
Consider `COc1cc(C(=O)N[C@@H]2C[C@H]3CCC[C@@H](C2)N3CC(=O)Nc2ccccc2C#N)cc(OC)c1OC`, for which the IC50 in assay [1] was found to be 7 µM; in assay [3] it was 0.93 µM. Further, the inhibition came out at 91% in assay [2] (concentration not given here) and 105% in assay [4] (concentration not given here).
The corresponding values for `COc1cc(C(=O)N[C@@H]2C[C@H]3CCC[C@@H](C2)N3CC(=O)Nc2ccccc2)cc(OC)c1OC` are 30.6 µM, 5.8 µM, 65% and 86%.
The corresponding values for `COc1cc(C(=O)N[C@@H]2C[C@H]3CCC[C@@H](C2)N3CC(=O)Nc2ccc(Cl)c(Cl)c2)cc(OC)c1OC` are 1.8 µM, 0.35 µM, 103% and 101%.
For `COc1cc(C(=O)N[C@@H]2C[C@H]3CCC[C@@H](C2)N3Cc2cccc(Cl)c2)cc(OC)c1OC`, the half-maximal inhibitory concentration (IC50) in assay [1] amounted to 14.8 µM; in assay [3], 9.5 µM. Also, the inhibition in assay [2] (concentration not given here) was 97%; in assay [4] (concentration not given here) it was 100%.
For `COc1ccccc1CN1[C@@H]2CCC[C@H]1C[C@H](NC(=O)c1cc(OC)c(OC)c(OC)c1)C2`, the IC50 in assay [1] and in assay [3] was above 50 µM each time. In addition, the inhibition entry in assay [2] and in assay [4] was “inactive” throughout.
As for `COc1cc(C(=O)N[C@@H]2C[C@H]3CCC[C@@H](C2)N3Cc2nc3cc(Cl)ccc3s2)cc(OC)c1OC`, the IC50 in assay [1] was determined as 3.2 µM; in assay [3], 0.17 µM. The inhibition is 100% in assay [2] (concentration not given here) and 90% in assay [4] (concentration not given here).
Regarding `COc1cc(C(=O)N[C@@H]2C[C@H]3CCC[C@@H](C2)N3CCc2nc3ccccc3s2)cc(OC)c1OC`, the IC50 in assay [1] and in assay [3] was above 50 µM throughout. In addition, the inhibition result in assay [2] and in assay [4] was “inactive” each time.
Consider `COc1cc(C(=O)N[C@@H]2C[C@H]3CCC[C@@H](C2)N3Cc2cc3ccccc3s2)cc(OC)c1OC`, for which the figures for the half-maximal inhibitory concentration (IC50) in assay [1] and in assay [3] were 25 µM and 0.9 µM, respectively. Besides, the inhibition in assay [2] (concentration not given here) worked out at 93%; in assay [4] (concentration not given here) it was 49%.
Turning to `COc1cc(C(=O)N[C@@H]2C[C@H]3CCC[C@@H](C2)N3Cc2nc3ccccc3[nH]2)cc(OC)c1OC`, the IC50 in assay [1] is above 40 µM; in assay [3] it was 10.5 µM. In assay [2] (concentration not given here), the inhibition was determined as 84%. In addition, the inhibition result in assay [4] is “inactive”.
With `COc1cc(C(=O)N[C@@H]2C[C@H]3CCC[C@@H](C2)N3CC(=O)Nc2cc(Cl)ccc2Cl)cc(OC)c1OC`, the IC50 in assay [1] was determined as 0.7 µM; in assay [3], 0.13 µM. The figures for the inhibition in assay [2] (concentration not given here) and in assay [4] (concentration not given here) were 99% and 101%, respectively.
